In ChEMBL document CHEMBL3797028, “Novel S1P1 receptor agonists - Part 4: Alkylaminomethyl substituted aryl head groups” (Eur J Med Chem, 2016):

Assays:
[1] = species on record: Rattus norvegicus; assay: Intrinsic clearance in rat liver microsomes scaled to body weight; conditions: in vitro
[2] = target: T1, Sphingosine 1-phosphate receptor 4 (Homo sapiens, UniProt O95977); assay: Agonist activity at S1PR4 (unknown origin)
T1 sequence (O95977 whole entry): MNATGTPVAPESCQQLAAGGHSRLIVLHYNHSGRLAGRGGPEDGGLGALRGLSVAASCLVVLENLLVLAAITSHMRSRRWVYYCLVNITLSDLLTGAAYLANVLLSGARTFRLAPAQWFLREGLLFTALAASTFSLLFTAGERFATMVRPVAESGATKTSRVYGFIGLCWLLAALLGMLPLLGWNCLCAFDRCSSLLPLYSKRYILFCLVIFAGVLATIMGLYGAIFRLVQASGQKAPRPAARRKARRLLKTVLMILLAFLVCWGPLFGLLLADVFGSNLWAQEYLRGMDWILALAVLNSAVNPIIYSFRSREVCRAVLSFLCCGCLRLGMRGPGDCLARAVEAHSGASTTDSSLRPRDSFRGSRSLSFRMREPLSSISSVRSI

[3] = system: Rattus norvegicus; assay: Change in circulating lymphocyte count in Wistar rat at 3 mg/kg administered as single dose through oral gavage after 24 hrs relative to control; type: functional
Method in brief: (§1)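 Male Wistar rats (RccHan:WIST; n = 6) were given a single oral gavage dose of compound in DMSO plus 7.5% succinylated gelatine (final 5% DMSO). Blood lymphocytes were counted just before dosing and at later timepoints. Percent change was calculated per animal relative to the pre-dose value and compared with a vehicle-treated group, reported as the mean. A ±15% change was treated as baseline, and a reduction of about 60% or more as maximal.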

[4] = Plasma concentration in Wistar rat at 1 mg/kg administered as single dose through oral gavage after 24 hrs by LC-MS/MS analysis; type: ADME, organism-based
Method in brief: (§2)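 Single oral gavage dose to male Wistar rats in DMSO/7.5% succinylated gelatine (final 5% DMSO). Blood was drawn into EDTA at the lymphocyte-count timepoints. Plasma was prepared at 3000 g for 10 min at 4 °C and analysed by LC-MS/MS after protein precipitation.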

[5] = system: Rattus norvegicus; assay: Reduction in circulating lymphocyte count in po dosed Wistar rat administered through gavage after 3 to 96 hrs; type: functional, organism-based
Method in brief: as §1

[6] = system: Plasma; assay: Plasma concentration in Wistar rat at 3 mg/kg administered as single dose through oral gavage after 72 hrs by LC-MS/MS analysis; type: ADME, organism-based; conditions: in vivo, BLD = below limit of detection
Method in brief: as §2

[7] = Total brain concentration in Wistar rat at 10 mg/kg administered as single dose through oral gavage after 2 hrs by LC-MS/MS analysis; type: ADME, organism-based; conditions: read-out: Drug uptake
Method in brief: (§3)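 Male Wistar rats (n = 2 per timepoint) were dosed orally at 10 mg/kg. At 2, 6 and 24 h they were anaesthetised with 5% isoflurane and sacrificed, and blood was taken for plasma. The brain was perfused via the carotid with 10 mL 0.9% NaCl, removed, and homogenised in an equal volume of ice-cold 0.1 M Na-phosphate pH 7.4. Samples were assayed by LC-MS/MS against blank-brain calibration. Brain/plasma ratio was calculated from these values, reported as the mean of 2.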

[8] = Plasma concentration in Wistar rat at 10 mg/kg administered as single dose through oral gavage after 6 hrs by LC-MS/MS analysis; type: ADME, organism-based
Method in brief: as §2

[9] = Apparent oral clearance in Wistar rat plasma at 1 to 10 mg/kg administered through gavage by LC-MS/MS analysis; type: ADME, organism-based
Method in brief: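 Male Wistar rats received a single oral gavage dose of compound dissolved in DMSO and added to 7.5% succinylated gelatine in water (final 5% DMSO). EDTA plasma was spun at 3000 g for 10 min at 4 °C and analysed by LC-MS/MS after protein precipitation. Oral clearance was estimated from the plasma concentration–time data. In vivo intrinsic clearance used the well-stirred liver model, assuming complete absorption.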

[10] = Total plasma concentration in Wistar rat at 10 mg/kg administered as single dose through oral gavage after 24 hrs by LC-MS/MS analysis; type: ADME, organism-based
Method in brief: as §3

[11] = Ratio of total drug level in brain to plasma in Wistar rat at 10 mg/kg administered as single dose through oral gavage after 24 hrs; type: ADME, organism-based; conditions: read-out: BPR
Method in brief: as §3

[12] = system: Rattus norvegicus; assay: Change in circulating lymphocyte count in Wistar rat at 10 mg/kg administered as single dose through oral gavage after 3 hrs relative to control; type: functional
Method in brief: as §1

[13] = system: Rattus norvegicus; assay: Change in circulating lymphocyte count in Wistar rat at 10 mg/kg administered as single dose through oral gavage after 6 hrs relative to control; type: functional
Method in brief: as §1

[14] = Total brain concentration in Wistar rat at 10 mg/kg administered as single dose through oral gavage after 24 hrs by LC-MS/MS analysis; type: ADME, organism-based; conditions: read-out: Drug uptake
Method in brief: as §3

[15] = Plasma concentration in Wistar rat at 10 mg/kg administered as single dose through oral gavage after 24 hrs by LC-MS/MS analysis; type: ADME, organism-based
Method in brief: as §2

[16] = Distribution coefficient, log D between 1-octonol and phosphate buffer at pH 7; type: physicochemical; conditions: 1-octanol/phosphate buffer
Method in brief: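 Partition was between 1-octanol and phosphate buffer at pH 7.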

[17] = system: Rattus norvegicus; assay: Change in circulating lymphocyte count in Wistar rat at 1 mg/kg administered as single dose through oral gavage after 6 hrs relative to control; type: functional
Method in brief: as §1

[18] = system: Rattus norvegicus; assay: Change in circulating lymphocyte count in Wistar rat at 3 mg/kg administered as single dose through oral gavage after 6 hrs relative to control; type: functional
Method in brief: as §1

[19] = Plasma concentration in Wistar rat at 10 mg/kg administered as single dose through oral gavage after 96 hrs by LC-MS/MS analysis; type: ADME, organism-based
Method in brief: as §2

[20] = Fraction unbound in Wistar rat liver microsomes incubated for 6 hrs by LC-MS/MS based equilibrium dialysis method; type: ADME
Method in brief: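 Rapid equilibrium dialysis was run on a shaker for 6 h at 37 °C. The donor side held rat plasma (pH 7.2–7.6) or 1 mg/mL rat liver microsomes in phosphate buffer pH 7.4. The receiver side held phosphate buffer pH 7.4. Both sides were measured by LC-MS/MS to give free fraction and recovery.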

[21] = target: Sphingosine 1-phosphate receptor 2 (Homo sapiens, UniProt O95136); assay: Agonist activity at S1PR2 (unknown origin)
Sphingosine 1-phosphate receptor 2, sequence (O95136 whole entry): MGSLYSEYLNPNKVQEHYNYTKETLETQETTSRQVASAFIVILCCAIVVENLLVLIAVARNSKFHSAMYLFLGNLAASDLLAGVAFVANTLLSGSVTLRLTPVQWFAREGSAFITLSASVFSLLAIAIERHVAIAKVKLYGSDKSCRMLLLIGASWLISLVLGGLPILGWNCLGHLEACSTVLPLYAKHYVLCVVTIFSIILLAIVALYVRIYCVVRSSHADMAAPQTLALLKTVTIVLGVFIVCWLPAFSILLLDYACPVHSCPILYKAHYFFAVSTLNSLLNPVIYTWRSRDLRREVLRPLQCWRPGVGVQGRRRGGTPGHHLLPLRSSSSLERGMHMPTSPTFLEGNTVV

EC50 [2]: > 1 µM
concentration at 24 h [4]: 5.2 ng/mL
Cp [6]: BLD
concentration at 2 h [7]: 522 ng/g
concentration at 6 h [8]: 540 ng/mL
CL/F [9]: 19 mL/min/kg
concentration at 24 h [10]: 66.5 ng/mL
Kp at 24 h [11]: 11.5
concentration at 24 h [14]: 776 ng/g
concentration at 24 h [15]: 92 ng/mL
logD [16]: > 4.1
concentration at 96 h [19]: 0.5 ng/mL
fraction unbound at 6 h [20]: 0.002
EC50 [21]: > 1 µM
Compound: CCc1cc(-c2noc(-c3cc(C)c(CN(C)CC(C)C)s3)n2)cc(C)c1OC[C@@H](O)CNC(=O)CO
CL [1]: 25200 mL/min/kg
Activity [3]: -25%
Activity [5]: Dose-dependent effect
Activity [12]: -69%
Activity [13]: -77%
Activity [17]: -46%
Activity [18]: -70%
